Here are results for 31 molecules from ChEMBL document CHEMBL1157853, “Synthesis, pharmacological activity and comparative QSAR modeling of 1,5-N,N'-substituted-2-(substituted naphthalenesulphonyl) glutamamides as possible anticancer agents” (2010).

A short description of assay [1]: Antitumor activity against ip dosed mouse EAC implanted in Swiss albino mouse assessed as inhibition of ascitic fluid administered daily for 7 days measured on 9th day relative to control. It counts as functional, Ehrlich. The method in brief:
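Female Swiss albino mice (18-20 g, 6 per group) implanted ip with 2×10^6 EAC cells/0.2 mL. Compound in phosphate buffer pH 7.2 (PBS + 2% Tween 80 when needed) given ip daily from day 2, seven doses; controls received vehicle. Day 9, after a 6 h fast, mice weighed before and after ascitic fluid removal; the difference is tumor weight. %TWI derived from mean test vs control weight.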

Assay [2] can be described thus: Antitumor activity against ip dosed mouse EAC implanted in Swiss albino mouse assessed as inhibition of ascitic cell administered daily for 7 days measured on 9th day relative to control. It counts as functional, Ehrlich. The method in brief: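 Female Swiss albino mice (18-20 g, 6 per group, test vs vehicle control) given 2×10^6 EAC cells/0.2 mL ip. From day 2, compound in phosphate buffer pH 7.2 (2% Tween 80 in PBS if needed) given ip every 24 h for seven doses. Day 9, after a 6 h fast, ascitic fluid withdrawn and live cells counted by trypan blue and haemocytometer. %TCI derived from mean cells/ml in test vs control.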

With `CCCCCNC(=O)CCC(NS(=O)(=O)c1ccc(Br)c2ccccc12)C(=O)NCCCCC` (configuration not stated), the “inhibition (INH)” value in assay [1] is reported as 22.81%; in assay [2], 10.42%.

As to `CCCNC(=O)CCC(NS(=O)(=O)c1ccc(Br)c2ccccc12)C(=O)NCCC` (configuration not stated), the “inhibition (INH)” value in assay [1] stood at 2.96%; in assay [2], 14.86%.

On to `CCNC(=O)CCC(NS(=O)(=O)c1ccc(Cl)c2ccccc12)C(=O)NCC` (configuration not stated), for which the “inhibition (INH)” value was determined as 24.1% in assay [1] and 48.67% in assay [2].

With `CCCCNC(=O)CCC(NS(=O)(=O)c1ccc(Cl)c2ccccc12)C(=O)NCCCC` (configuration not stated), the results for the “inhibition (INH)” value in assay [1] and in assay [2] were 20.71% and 33.1%, respectively.

In the case of `CCNC(=O)CCC(NS(=O)(=O)c1cccc2ccccc12)C(=O)NCC` (configuration not stated), the “inhibition (INH)” value came to 24.61% in assay [1] and 27.92% in assay [2].

`CCNC(=O)CCC(NS(=O)(=O)c1ccc(Br)c2ccccc12)C(=O)NCC` (configuration not stated): the entries for the “inhibition (INH)” value in assay [1] and in assay [2] were 24.34% and 16.22%, respectively.

Regarding `NC(=O)CCC(NS(=O)(=O)c1ccc(Br)c2ccccc12)C(N)=O` (configuration not stated), the “inhibition (INH)” value in assay [1] was 36.46%; in assay [2], 58.25%.

As to `O=C(CCC(NS(=O)(=O)c1cccc2ccccc12)C(=O)NC1CCCCC1)NC1CCCCC1` (configuration not stated), the “inhibition (INH)” value is 43.58% in assay [1] and 53.76% in assay [2].

With `COc1ccc2ccccc2c1S(=O)(=O)NC(CCC(=O)NC1CCCCC1)C(=O)NC1CCCCC1` (configuration not stated), the “inhibition (INH)” value in assay [1] worked out at 13.52%; in assay [2] it was 4.34%.

As for `NC(=O)CCC(NS(=O)(=O)c1ccc(Cl)c2ccccc12)C(N)=O` (configuration not stated), the “inhibition (INH)” value in assay [1] came out at 55.21%; in assay [2] it was 48.52%.

As to `CCCNC(=O)CCC(NS(=O)(=O)c1ccc(Cl)c2ccccc12)C(=O)NCCC` (configuration not stated), the “inhibition (INH)” value in assay [1] worked out at 18.73%; in assay [2], 39.33%.

`CC(C)NC(=O)CCC(NS(=O)(=O)c1ccc(Cl)c2ccccc12)C(=O)NC(C)C` (configuration not stated): the “inhibition (INH)” value in assay [1] amounted to 24.68%; in assay [2], 75.17%.

As for `CCCCCNC(=O)CCC(NS(=O)(=O)c1cccc2ccccc12)C(=O)NCCCCC` (configuration not stated), the results for the “inhibition (INH)” value in assay [1] and in assay [2] were 56.62% and 17.64%, respectively.

With `CNC(=O)CCC(NS(=O)(=O)c1cccc2ccccc12)C(=O)NC` (configuration not stated), the “inhibition (INH)” value in assay [1] came to 27.42%; in assay [2], 69.32%.

As for `O=C(CCC(NS(=O)(=O)c1ccc(Br)c2ccccc12)C(=O)NCc1ccccc1)NCc1ccccc1` (configuration not stated), the “inhibition (INH)” value in assay [1] worked out at 8.99%; in assay [2], 23.5%.

On to `CNC(=O)CCC(NS(=O)(=O)c1ccc(Cl)c2ccccc12)C(=O)NC` (configuration not stated), for which the “inhibition (INH)” value is 20.57% in assay [1] and 46.52% in assay [2].

As to `CCCCCCNC(=O)CCC(NS(=O)(=O)c1ccc(Cl)c2ccccc12)C(=O)NCCCCCC` (configuration not stated), the “inhibition (INH)” value in assay [1] is recorded as 15.95%; in assay [2] it was 50.51%.

For the molecule `CNC(=O)CCC(NS(=O)(=O)c1ccc(Br)c2ccccc12)C(=O)NC` (configuration not stated), the “inhibition (INH)” value in assay [1] was determined as 20.58%; in assay [2], 10.62%.

In the case of `CO[C@@]12[C@H](COC(N)=O)C3=C(C(=O)C(C)=C(N)C3=O)N1C[C@@H]1N[C@@H]12` [MITOMYCIN], the “inhibition (INH)” value in assay [1] and in assay [2] was 100% in each case.

For the molecule `O=C(CCC(NS(=O)(=O)c1ccc(Cl)c2ccccc12)C(=O)NCc1ccccc1)NCc1ccccc1` (configuration not stated), the “inhibition (INH)” value is 22.69% in assay [1] and 22.94% in assay [2].

Turning to `NC(=O)CCC(NS(=O)(=O)c1cccc2ccccc12)C(N)=O` (configuration not stated), the “inhibition (INH)” value in assay [1] was found to be 32.19%; in assay [2] it was 38.34%.

`COc1ccc2ccccc2c1S(=O)(=O)NC(CCC(=O)NCc1ccccc1)C(=O)NCc1ccccc1` (configuration not stated): the “inhibition (INH)” value in assay [1] is 7.57%; in assay [2] it was 18.78%.

Turning to `CC(C)NC(=O)CCC(NS(=O)(=O)c1cccc2ccccc12)C(=O)NC(C)C` (configuration not stated), the entries for the “inhibition (INH)” value in assay [1] and in assay [2] were 17.74% and 43.96%, respectively.

On to `CCCNC(=O)CCC(NS(=O)(=O)c1cccc2ccccc12)C(=O)NCCC` (configuration not stated), for which the “inhibition (INH)” value in assay [1] stood at 16.15%; in assay [2], 14.21%.

In the case of `CC(C)CNC(=O)CCC(NS(=O)(=O)c1cccc2ccccc12)C(=O)NCC(C)C` (configuration not stated), the results for the “inhibition (INH)” value in assay [1] and in assay [2] were 11.93% and 61.96%, respectively.

As for `CC(C)CNC(=O)CCC(NS(=O)(=O)c1ccc(Cl)c2ccccc12)C(=O)NCC(C)C` (configuration not stated), the “inhibition (INH)” value in assay [1] was 15.2%; in assay [2], 41.28%.

`CCCCNC(=O)CCC(NS(=O)(=O)c1cccc2ccccc12)C(=O)NCCCC` (configuration not stated): the “inhibition (INH)” value is listed as 14.34% in assay [1] and 16.17% in assay [2].

`[N-]=[N+]=CC(=O)OC[C@H](N)C(=O)O` [AZASERINE]: the “inhibition (INH)” value in assay [1] and in assay [2] was 100% in each case.

`O=C(CCC(NS(=O)(=O)c1cccc2ccccc12)C(=O)NCc1ccccc1)NCc1ccccc1` (configuration not stated): the entries for the “inhibition (INH)” value in assay [1] and in assay [2] were 17.04% and 34.46%, respectively.

`CCCCCCNC(=O)CCC(NS(=O)(=O)c1c(OC)ccc2ccccc12)C(=O)NCCCCCC` (configuration not stated): the “inhibition (INH)” value in assay [1] amounted to 5.19%; in assay [2], 14.79%.

`[N-]=[N+]=CC(=O)CC[C@H](N)C(=O)O` [6-DIAZO-5-OXO-L-NORLEUCINE]: the “inhibition (INH)” value in assay [1] and in assay [2] was 100% each time.
